From ChEMBL document CHEMBL1133762, “Aureobasidins: structure-activity relationships for the inhibition of the human MDR1 P-glycoprotein ABC-transporter” (J Med Chem, 2000)
In brackets after ≈: the same amount, converted by molar mass.

Key:
[1] = test system: Saccharomyces cerevisiae; assay: Minimum growth-inhibitory concentration against Saccharomyces cerevisiae ATCC 9763 by agar dilution method by the suspension of a fungi containing ~5 x 10e (7) cells/mL.; format: functional
Outline: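 Agar dilution on Sabouraud–dextrose agar plates with graded compound concentrations. A loopful of yeast suspension (about 5 × 10⁷ cells/mL) was streaked on the surface. Plates were incubated at 30 °C for 3 days. MIC is the lowest concentration with no detectable growth.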

[2] = molecular target: P-glycoprotein (ABCB1, MDR1) (Homo sapiens, UniProt P08183); assay: Human MDR1 Pgp inhibitory activity by using standard calcein-AM efflux method with the human leukemia CEM cells.; format: cell-based, CCRF-CEM; conditions: probe calcein-AM; for IC50: human, human leukemia CEM cells
Sequence of P-glycoprotein (ABCB1, MDR1) (P08183 whole entry): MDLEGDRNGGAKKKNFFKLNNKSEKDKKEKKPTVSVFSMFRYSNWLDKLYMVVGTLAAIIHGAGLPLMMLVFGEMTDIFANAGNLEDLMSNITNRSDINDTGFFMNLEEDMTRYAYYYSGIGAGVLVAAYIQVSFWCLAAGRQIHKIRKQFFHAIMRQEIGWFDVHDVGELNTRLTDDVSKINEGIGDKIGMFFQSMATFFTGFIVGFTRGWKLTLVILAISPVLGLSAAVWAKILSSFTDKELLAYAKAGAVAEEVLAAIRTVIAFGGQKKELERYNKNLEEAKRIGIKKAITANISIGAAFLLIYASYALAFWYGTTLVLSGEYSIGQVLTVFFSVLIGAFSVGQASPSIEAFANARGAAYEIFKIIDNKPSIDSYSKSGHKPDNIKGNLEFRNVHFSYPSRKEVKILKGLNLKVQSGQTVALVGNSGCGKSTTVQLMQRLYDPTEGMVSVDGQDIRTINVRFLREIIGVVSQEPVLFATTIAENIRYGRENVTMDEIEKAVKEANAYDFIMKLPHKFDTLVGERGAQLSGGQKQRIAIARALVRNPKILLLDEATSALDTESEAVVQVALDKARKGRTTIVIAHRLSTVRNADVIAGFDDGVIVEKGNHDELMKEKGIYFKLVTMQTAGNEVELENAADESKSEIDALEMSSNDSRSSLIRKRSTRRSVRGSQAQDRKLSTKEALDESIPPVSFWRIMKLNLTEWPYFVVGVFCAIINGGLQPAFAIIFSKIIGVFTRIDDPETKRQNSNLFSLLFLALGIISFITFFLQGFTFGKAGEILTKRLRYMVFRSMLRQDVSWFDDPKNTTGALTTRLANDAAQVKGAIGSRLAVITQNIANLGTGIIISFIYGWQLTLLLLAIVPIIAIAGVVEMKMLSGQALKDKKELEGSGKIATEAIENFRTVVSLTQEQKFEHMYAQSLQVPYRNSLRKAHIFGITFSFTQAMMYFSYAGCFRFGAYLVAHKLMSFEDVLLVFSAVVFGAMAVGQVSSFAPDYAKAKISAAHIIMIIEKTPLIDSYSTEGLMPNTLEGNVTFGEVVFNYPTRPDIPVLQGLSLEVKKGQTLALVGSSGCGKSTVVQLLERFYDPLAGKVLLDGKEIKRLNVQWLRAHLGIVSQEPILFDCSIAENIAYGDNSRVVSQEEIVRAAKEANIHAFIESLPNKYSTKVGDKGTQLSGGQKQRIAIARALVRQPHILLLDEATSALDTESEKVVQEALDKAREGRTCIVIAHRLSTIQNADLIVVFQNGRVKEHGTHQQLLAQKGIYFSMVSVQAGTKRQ

Question: Which MIC [1] does the source give for `CC[C@H](C)[C@@H]1NC(=O)[C@@H]2CCCN2C(=O)[C@H](Cc2ccccc2)N(C)C(=O)[C@H](Cc2ccccc2)NC(=O)[C@H](C(C)C)N(C)C(=O)[C@@H]([C@@H](C)CC)OC(=O)[C@H](C(C)(C)O)N(C)C(=O)[C@H](CC(C)C)NC(=O)[C@H](C(C)C)N(C)C1=O` here?
Answer: Its MIC is 0.4 mg/L (≈ 0.363 µM).

Question: And the IC50 [2]?
Answer: Its IC50 is 2.27 µM.

Question: What about the IC20 [2] of the same molecule?
Answer: Its IC20 is 0.68 µM.

Question: How did the MIC [1] turn out when `CC[C@@H](C)[C@@H]1NC(=O)[C@@H]2CCCN2C(=O)[C@H](Cc2ccccc2)N(C)C(=O)[C@H](Cc2ccccc2)NC(=O)[C@H](C(C)C)N(C)C(=O)[C@@H]([C@@H](C)CC)OC(=O)[C@H](C(C)(C)O)N(C)C(=O)[C@H](CC(C)C)NC(=O)C(C(C)C)OC1=O` (some centres not stated) was run?
Answer: The MIC was over 25 mg/L.

Question: Which MIC [1] does the source give for `CC[C@@H](C)[C@@H]1NC(=O)[C@@H]2CCCN2C(=O)[C@H](Cc2ccccc2)N(C)C(=O)[C@H](Cc2ccccc2)NC(=O)[C@H](C(C)C)N(C)C(=O)[C@@H]([C@@H](C)CC)OC(=O)C(=C(C)C)N(C)C(=O)[C@H](CC(C)C)NC(=O)[C@H](C(C)C)N(C)C1=O` here?
Answer: The MIC was over 25 mg/L.

Question: For `CC[C@@H](C)[C@@H]1NC(=O)[C@@H]2CCCN2C(=O)[C@H](Cc2ccccc2)N(C)C(=O)[C@H](Cc2ccccc2)NC(=O)[C@H](C(C)C)N(C)C(=O)[C@@H](C(C)C)OC(=O)[C@H](C(C)(C)O)N(C)C(=O)[C@H](CC(C)C)NC(=O)[C@H](C(C)C)N(C)C1=O`, which MIC [1] is on record?
Answer: Its MIC is 0.4 mg/L (≈ 0.368 µM).

Question: How did the MIC [1] turn out when `CC[C@@H](C)[C@@H]1NC(=O)[C@@H]2CCCN2C(=O)[C@H]([C@H](O)c2ccccc2)N(C)C(=O)[C@H](Cc2ccccc2)NC(=O)[C@H](C(C)C)N(C)C(=O)[C@@H]([C@@H](C)CC)OC(=O)[C@H](C(C)(C)O)N(C)C(=O)[C@H](CC(C)C)NC(=O)[C@H](C(C)C)N(C)C1=O` was run?
Answer: Its MIC is 0.8 mg/L (≈ 0.716 µM).

Question: With `CC[C@@H](C)[C@@H]1NC(=O)[C@@H]2CCCN2C(=O)[C@H]([C@H](O)c2ccccc2)N(C)C(=O)[C@H](Cc2ccccc2)NC(=O)[C@H](C(C)C)N(C)C(=O)[C@@H]([C@@H](C)CC)OC(=O)[C@H](C(C)C)N(C)C(=O)[C@H](CC(C)C)NC(=O)[C@H](C(C)C)N(C)C1=O` as the molecule, how does the MIC [1] read?
Answer: The MIC was 1.7 mg/L (≈ 1.54 µM).

Question: For `CC[C@@H](C)[C@@H]1NC(=O)[C@@H]2CCCN2C(=O)[C@H](Cc2ccccc2)N(C)C(=O)[C@H](Cc2ccccc2)NC(=O)[C@H](C(C)C)N(C)C(=O)[C@@H]([C@@H](C)CC)OC(=O)[C@H]([C@H](C)CO)N(C)C(=O)[C@H](CC(C)C)NC(=O)[C@H](C(C)C)N(C)C1=O`, which MIC [1] is on record?
Answer: The MIC was 6.3 mg/L (≈ 5.72 µM).

Question: What does the source list for `CC[C@@H](C)[C@@H]1NC(=O)[C@@H]2CCCN2C(=O)[C@H](Cc2ccccc2)N(C)C(=O)[C@H](Cc2ccccc2)NC(=O)[C@H](C(C)C)N(C)C(=O)[C@@H]([C@@H](C)CC)OC(=O)[C@]2(OC2(C)C)N(C)C(=O)[C@H](CC(C)C)NC(=O)[C@H](C(C)C)N(C)C1=O`?
Answer: IC50 [2]: 1.55 µM; IC20 [2]: 0.46 µM

Question: With `CC[C@@H](C)[C@@H]1NC(=O)[C@@H]2CCCN2C(=O)[C@H](Cc2ccccc2)N(C)C(=O)[C@H](C2CCCCC2)NC(=O)[C@H](C(C)C)N(C)C(=O)[C@@H]([C@@H](C)CC)OC(=O)[C@H](C(C)(C)O)N(C)C(=O)[C@H](CC(C)C)NC(=O)[C@H](C(C)C)N(C)C1=O` as the molecule, how does the MIC [1] read?
Answer: The MIC was 1.6 mg/L (≈ 1.46 µM).

Question: With `CC[C@@H](C)[C@@H]1NC(=O)[C@@H]2CCCN2C(=O)[C@H](Cc2ccccc2)N(C)C(=O)[C@H](Cc2ccccc2)NC(=O)[C@H](C(C)C)N(C)C(=O)[C@@H]([C@@H](C)CC)OC(=O)[C@H](C(C)(C)O)N(C)C(=O)[C@H](CC(C)C)NC(=O)[C@H](C(C)C)NC1=O` as the molecule, how does the MIC [1] read?
Answer: The MIC was 1.6 mg/L (≈ 1.47 µM).

Question: For `CC[C@@H](C)[C@@H]1NC(=O)CCCCCCCNC(=O)[C@H](C(C)C)N(C)C(=O)[C@@H]([C@@H](C)CC)OC(=O)[C@H](C(C)(C)O)N(C)C(=O)[C@H](CC(C)C)NC(=O)[C@H](C(C)C)N(C)C1=O`, which MIC [1] is on record?
Answer: Its MIC is over 25 mg/L.

Question: Which MIC [1] does the source give for `CC[C@H](C)[C@@H]1NC(=O)[C@@H]2CCCN2C(=O)[C@H](Cc2ccccc2)N(C)C(=O)[C@H](Cc2ccccc2)NC(=O)[C@H](C(C)C)N(C)C(=O)[C@@H]([C@@H](C)CC)OC(=O)[C@@H](C(C)(C)O)N(C)C(=O)[C@H](CC(C)C)NC(=O)[C@H](C(C)C)N(C)C1=O` here?
Answer: The MIC was over 25 mg/L.

Question: What about the IC50 [2] of the same molecule?
Answer: The IC50 was 0.39 µM.

Question: And the IC20 [2]?
Answer: Its IC20 is 0.1 µM.
